From PubChem BioAssay
Neddylation inh: cullin neddylation inhibition. inhibition, % at 25 µM. 0.58% of 360,000 active. P61081+Q13564. TR-FRET cullin neddylation, biochemical; in the data active means inhibition above about 36%
Calb FLC: affects C. albicans growth with fluconazole. C. albicans CaCi-2 + fluconazole, Alamar Blue growth, 48 h. 0.57% of 300,000 active. AID 1979. growth inhibition, % (test concentration not listed);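 active means growth inhibition above about 58% in most replicates, limit read from the data, passing the limit was not always enough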;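 further: all wells also contain fluconazole at 8 µg/ml as a sub-toxic cotreatment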
procasp3 activ: activators of human procaspase-3; P42574; recombinant procaspase-3 D3A, Ac-DEVD-pNA absorbance 405 nm; activation, % at 8.5 µM; 0.11% of 330,000 active;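 active means activation above the mean of all tested compounds plus 3 SD, cut at about 21% in these data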
Target sequence (P42574 whole entry D9A/D28A/D175A): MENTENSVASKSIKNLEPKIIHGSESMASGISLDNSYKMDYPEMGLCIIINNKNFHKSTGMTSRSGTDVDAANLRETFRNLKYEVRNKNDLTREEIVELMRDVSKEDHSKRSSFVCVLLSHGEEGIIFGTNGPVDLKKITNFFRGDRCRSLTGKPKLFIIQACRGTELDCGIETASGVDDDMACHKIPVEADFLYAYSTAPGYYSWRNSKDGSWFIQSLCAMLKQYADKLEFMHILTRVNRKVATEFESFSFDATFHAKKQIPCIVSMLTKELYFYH
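Evaluation: percent activation relative to control range; Material: Procaspase-3 D3A mutant, all three cleavage aspartates alanine; Compound: single dose, 8.5 µM nominal compound, 0.8% DMSO; Replication: one well per compound; Signal: absorbance at 405 nm, 0 and 120 min; Schedule: 1 h preincubation plus 2 h reaction at 25 °C.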
GAA850 FXN act: activators of GAA850 frataxin (FXN) promoter | activation, % at 6 µM | 0.56% of 360,000 active | HEK293 lucGAA850 FXN promoter luciferase reporter, 24 h; percent of 10 µM SAHA response | AID 540364;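 active means activation above the average of all compounds screened plus 3 SD, cutoff fixed separately per campaign, cut at about 7.5% in these data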
procasp7 counter: activates human procaspase-7, counter-screen for procaspase-3 activators; P55210; recombinant procaspase-7, Ac-DEVD-pNA absorbance 405 nm; D23A/D198A/D206A triple mutant, cannot self-cleave; scale: DMSO 0, 5 µM enzyme 100; activation, % at 8.5 µM; 0.093% of 330,000 active; AID 463210;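 active means percent activation above the screen-wide mean plus 3 SD, cut at about 25% in these data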
Target sequence (P55210 whole entry D23A/D198A/D206A): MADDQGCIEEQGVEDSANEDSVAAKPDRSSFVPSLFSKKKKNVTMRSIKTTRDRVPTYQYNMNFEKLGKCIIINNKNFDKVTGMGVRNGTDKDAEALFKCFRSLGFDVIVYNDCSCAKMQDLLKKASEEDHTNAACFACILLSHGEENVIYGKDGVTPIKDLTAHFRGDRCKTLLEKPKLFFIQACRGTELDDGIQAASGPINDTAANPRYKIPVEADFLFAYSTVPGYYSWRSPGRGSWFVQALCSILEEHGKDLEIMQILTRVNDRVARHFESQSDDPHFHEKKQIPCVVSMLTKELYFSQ
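buffer or medium = Zinc-free HEPES/NaCl buffer, pH 7.4 | material = Procaspase-7 triple mutant (PC-7 D3A) | input = 2 µM procaspase-7 mutant as dispensed | signal = Epi-absorbance of released pNA at 405 nm, two timepoints | timing = 1 h preincubation, 2 h reaction | replicates = singlicate compound testing | evaluation = % activation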
HIF activator: HIF pathway transcriptional activation. activation, % at 7.5 µM (by protocol). AID 1910. 0.32% of 300,000 active. U2OS HRE-luciferase reporter, luminescence; normalized: DMSO 0%, desferrioxamine 100%;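 active means mean activation of at least 10% of the iron chelator positive control signal, with at least half of replicates also reaching 10%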
Large screens that a line does not name were inactive. Rows were chosen to be rich in hits. Some 1.9% of all compounds tested hit in one or more screens of this group.

COc1ccc(CNCCNC(=O)c2ccco2)c(OC)c1OC	Calb FLC 91
CCN=c1scc(-c2ccc(F)cc2)n1/N=C/c1ccccn1	GAA850 FXN act 8.8
CC(C)OC(=O)/C(=C\c1ccc2c(c1)c1ccccc1n2C)NC(=O)c1ccccc1	Neddylation inh 38
Cc1cc(NC(=O)c2c(F)cccc2F)n(-c2nc3ccccc3[nH]2)n1	none
CN(C)S(=O)(=O)c1cccc(C(=O)Nc2cc(S(=O)(=O)N3CCOCC3)ccc2N2CCCC2)c1	none (no result: Calb FLC, procasp3 activ, procasp7 counter, HIF activator)
Cc1ccc(N(CC(=O)NC(C)(C)C)C(=O)CCC(=O)Nc2ccccn2)cc1	none (no result: Calb FLC, procasp3 activ, procasp7 counter, HIF activator)
CC(=O)NC(c1ccccc1)c1nc(-c2cncnc2)cs1 (stereo not drawn)	none (no result: Calb FLC, procasp3 activ, procasp7 counter, HIF activator)
Cc1cc(C(=O)Nc2c(C)n(C)n(-c3ccccc3)c2=O)c2ccccc2n1	none
Cc1cc(C)c2c(N)c(C(=O)Nc3ccccc3Br)sc2n1	none (not shown: Neddylation inh)
COc1ccc(/C=C/C(=O)NC(=S)NNC(=O)c2cnccn2)cc1	Neddylation inh 59
CCN(CC)c1ccc(/C=C/C(=O)c2cccnc2)cc1	Calb FLC 92.6
Nc1ccc(C(=O)Nc2ccc3nc(-c4ccncc4)[nH]c3c2)cc1	HIF activator 256
CN1CCN(C2Cc3ccc(F)cc3Sc3cc(F)c(Cl)cc32)CC1 (stereo not drawn)	HIF activator 39.3
O=C(O/N=C1/CCSc2ccccc21)c1ccc(F)cc1	Calb FLC 117
COC(=O)C1C(=O)N2CCCSC2=C(C#N)C1c1cccs1 (stereo not drawn)	HIF activator 35
CCc1ccc(C(=O)N2CCN(c3ccc(NC(=O)c4cccnc4)cc3)CC2)cc1	none
O=C(NNC(=O)C1CC1)c1cc(Br)c(Br)s1	none (no result: Calb FLC, HIF activator)
COc1ccc(/C=C/c2ccncc2)cc1OC	none
CCCCCCCCCn1c2c(c(=N)c3c1CCC3)CCC2	none
[O-][n+]1cccc2c(Br)cc(Br)c(O)c21	Calb FLC 109
Cc1ccc(-c2nc(N)c3c(-c4ccc(C)cc4)nn(C(C)(C)C)c3n2)cc1	none
CCOC(=O)C1CCN(C(=O)C2CCCN(c3ncnc4c3nc3n4CCCCC3)C2)CC1 (stereo not drawn)	HIF activator 400
O=C(NCC1CCCO1)c1cc2n(n1)C(C(F)(F)F)CC(c1ccc(Br)cc1)N2 (stereo not drawn)	Calb FLC 93
O=c1n(Cc2ccccc2)c(O)c2n1Cc1ccccc1N=C2c1ccc(C(F)(F)F)cc1	none (no result: Calb FLC, procasp3 activ, GAA850 FXN act, procasp7 counter, HIF activator)
Oc1ccc(Cl)cc1C1=NNC(c2cc(Br)cc3c2OCOC3)C1 (stereo not drawn)	Calb FLC 70
COc1ccc(C(=O)CCNc2ccc(F)cc2)cc1	HIF activator 14.2
Cn1c(O)c(/C=N/NC(=O)c2cc3ccccc3cc2O)c2ccccc21	Calb FLC 83, HIF activator inconclusive (not shown: Neddylation inh)
CC(=O)NC(Cc1ccc(F)cc1)C(=O)NC1CCN(C(=O)Nc2ccccc2C)CC1 (stereo not drawn)	none
COc1cc2nc(SCc3ccc(Cl)cc3Cl)n(Cc3cccs3)c(=N)c2cc1OC	Calb FLC 81
COc1ccc(C2=NN(C(=O)COc3ncnc4ccccc34)C(c3ccco3)C2)cc1 (stereo not drawn)	none
O=C(N/N=C/c1cc(Br)cc(Cl)c1O)c1ccc2c(c1)OCO2	Calb FLC 94, HIF activator 19 (not shown: Neddylation inh)
Cc1nc2ccc(C(=O)Nc3cccc(OCC(=O)N(C)C)c3)cn2c1N(C)CC1CCCCC1	none (no result: Calb FLC, procasp3 activ, procasp7 counter, HIF activator)
CCCCNc1c(CCc2ccccc2)nc2nc(C)cc(C)n12	none (no result: Calb FLC, procasp3 activ, GAA850 FXN act, procasp7 counter, HIF activator)
Cc1ccccc1/C=N/NC(=O)c1sccc1C	none
COCCNc1nc(-c2ccc(OC)cc2C)c2sc(-c3ccccc3)cc2n1	none (no result: Calb FLC, procasp3 activ, procasp7 counter, HIF activator)
c1ccc(-c2nc3ccccn3c2-c2ccccc2)cc1	Neddylation inh 40.5
CCCNC(=O)C1(C)CCN(Cc2cccc(OC(=O)c3ccccc3)c2)C1 (stereo not drawn)	none (no result: Calb FLC, procasp3 activ, procasp7 counter, HIF activator)
Cn1c2ccccc2c2cc([N+](=O)[O-])ccc21	none
Cc1cc(NC(=O)c2c(F)cccc2Cl)n(-c2nc3ccccc3[nH]2)n1	Calb FLC 108.9
O=C(/C=C/c1ccc(F)cc1)NC(=S)NNC(=O)c1cnccn1	Neddylation inh 65
Cc1c(Cl)ccc(S(=O)(=O)Nc2cccnc2)c1Cl	Calb FLC 77
O=S1(=O)N=C(Nc2ccc(N3CCOCC3)cc2)c2ccccc21	Calb FLC 86
Cc1cc(C)c2c3c(sc2n1)C(c1cccc(F)c1)C(C#N)=C(N)O3 (stereo not drawn)	Neddylation inh 53
Cc1ccccc1C(=O)O/N=C/c1c(N2CCOCC2)n(C)c2ccccc12	Calb FLC 107
Nc1cccc2cc(S(=O)(=O)O)ccc12	Neddylation inh 46 (no result: Calb FLC, procasp3 activ, procasp7 counter, HIF activator)
O=C(OCn1ncc(Cl)c(Cl)c1=O)c1cccc(C(F)(F)F)c1	Calb FLC 98
NC(c1ccccc1)c1csc(Nc2cc(Oc3ccccc3)ncn2)n1 (stereo not drawn)	none (no result: Calb FLC, procasp3 activ, procasp7 counter, HIF activator)
CCOC(=O)c1csc(NC(=O)CCS(=O)(=O)c2ccc(Cl)cc2)n1	none (no result: Calb FLC, procasp3 activ, procasp7 counter, HIF activator)
Oc1c(C(Nc2cccc(C(F)(F)F)c2)c2cccnc2)ccc2cccnc12 (stereo not drawn)	Neddylation inh 40, Calb FLC 96
Nc1nc(NCCc2ccccc2)nc(NCc2ccccc2)c1[N+](=O)[O-]	none
COc1ccccc1Nc1ncc(C(=O)N2CCN(Cc3ccc(OC)c(OC)c3OC)CC2)c2ccccc12	Neddylation inh 44
CCC1CC(=O)CCN1S(=O)(=O)c1ccc(C)cc1 (stereo not drawn)	none (no result: Calb FLC, procasp3 activ, procasp7 counter, HIF activator)
CCCNC(=O)C1(C)CCN(Cc2cc(C(F)(F)F)ccc2Cl)C1 (stereo not drawn)	none (no result: Calb FLC, procasp3 activ, procasp7 counter, HIF activator)
CN1CCN(C(=S)c2cn(Cc3ccc(F)cc3)c3ccccc23)CC1	Calb FLC 121
NS(=O)(=O)c1ccc(N2N=C(c3ccccc3)CC2c2ccc(F)cc2)cc1 (stereo not drawn)	procasp3 activ 64.0, procasp7 counter 85.7 (not shown: Neddylation inh)
O=C1NC(Cc2ccc(O)cc2)c2nc3ccccc3c(=O)n2-c2ncccc21 (stereo not drawn)	none (no result: Calb FLC, procasp3 activ, procasp7 counter, HIF activator)
COc1ccc(/C=C/C(=O)NC(=S)NNC(=O)c2cccnc2)cc1	none
Cc1nn(-c2ccc([N+](=O)[O-])cc2)c2c1C(c1ccc(OC(F)F)cc1)N1C(=N2)C(=O)Nc2ccccc21 (stereo not drawn)	Calb FLC 86.8
CCOc1ccc2nc(N3C(=O)/C(=C/c4ccccc4)NC3=S)sc2c1	Calb FLC 92.1
O=c1cc2oc3cc(O)c(O)cc3c(-c3ccccc3[N+](=O)[O-])c-2cc1O	Calb FLC 88
Fc1cccc(Cc2c(C3CCCCC3)nc3ccc(Br)cn23)c1	none (no result: Calb FLC, procasp3 activ, GAA850 FXN act, procasp7 counter, HIF activator)
CCOC(=O)[C@]12CCC=C1N(Cc1ccccc1)C(=O)[C@H](CC(=O)NCc1ccccc1)C2	none (no result: Calb FLC, procasp3 activ, GAA850 FXN act, procasp7 counter, HIF activator)
Cc1ccc(/C=N/NC(=O)CN2CCN(Cc3ccccc3Cl)CC2)o1	HIF activator 143
Cc1ccc(/C=C/C(=O)c2ccccc(=O)c2O)c(C)c1	Calb FLC 92.4
CCOC(=O)/C(=C\c1ccccc1)C(=O)CCN1CCOCC1	none (no result: Calb FLC, procasp3 activ, procasp7 counter, HIF activator)
